Measured values collected from several papers.
CA1: Carbonic anhydrase 1 (CA1, Homo sapiens, UniProt P00915)
CA2: Carbonic anhydrase 2 (CA2, Homo sapiens, UniProt P00918)
ADRA2A: Alpha-2A adrenergic receptor (ADRA2A, Homo sapiens, UniProt P08913)

| SMILES | target | assay | Ki [µM] |
| --- | --- | --- | --- |
| Cc1ccc(-n2cc(COC(=O)c3ccc(=O)oc3)nn2)cc1 | CA1 | enzyme activity, inhibitor, stopped-flow | > 100 |
| CC(C)(C(=O)O)c1ccc(C(O)CCCN2CCC(C(O)(c3ccccc3)c3ccccc3)CC2)cc1 (stereo not drawn) | CA2 | enzyme activity, inhibitor, absorbance | 17.9 |
| NS(=O)(=O)c1nnc(NC(=O)C2CCC3(CCCCC3)C2)s1 (stereo not drawn) | CA1 | enzyme activity, inhibitor, stopped-flow | 0.22 |
| C#CCOC(=O)c1ccc(=O)oc1 | CA1 | enzyme activity, inhibitor, stopped-flow | > 100 |
| CN(C/C=C/C#CC(C)(C)C)Cc1cccc2ccccc12 | CA2 | enzyme activity, inhibitor, absorbance | 20.3 |
| NS(=O)(=O)c1cnc(NC(=O)CC2CCCCC2)s1 | CA1 | enzyme activity, inhibitor, stopped-flow | 1.58 |
| COc1ccc(-n2cc(CNC(=O)c3ccc(=O)oc3)nn2)cc1 | CA1 | enzyme activity, inhibitor, stopped-flow | > 100 |
| Cc1cc(Oc2ncccc2CN2CCN(c3ccccc3C(F)(F)F)CC2)ccc1-c1c(C)c(=O)[nH]c(=O)n1C | ADRA2A | ligand displacement, radioligand | 0.175 |
| C[C@H]1c2cccc(O)c2C(=O)C2=C(O)[C@]3(O)C(=O)C(C(N)=O)=C(O)[C@@H](N(C)C)[C@@H]3[C@@H](O)[C@@H]21 | CA1 | enzyme activity, inhibitor | 8.51 |
| O=C(NCc1cn(-c2ccc(Cl)cc2)nn1)c1ccc(=O)oc1 | CA1 | enzyme activity, inhibitor, stopped-flow | > 100 |
| Nc1ccc(S(=O)(=O)c2ccc(N)cc2)cc1 | CA1 | enzyme activity, inhibitor | 11.6 |
| Cc1cc(Oc2ncccc2CN2CCN(Cc3ccccc3Cl)CC2)ccc1-c1c(C)c(=O)[nH]c(=O)n1C | ADRA2A | ligand displacement, radioligand | 0.0812 |
| NS(=O)(=O)c1nnc(NC(=O)C2CCC3(CCCC3)CC2)s1 | CA2 | enzyme activity, inhibitor, stopped-flow | 0.0594 |
| COc1ccnc(C[S+]([O-])c2nc3ccc(OC(F)F)cc3[nH]2)c1OC (stereo not drawn) | CA2 | enzyme activity, inhibitor, absorbance | 8.72 |
| CCN1/C(=C/C(C)=O)Sc2ccc(F)cc21 | ADRA2A | ligand displacement, radioligand | 50.3 |
| Cc1cc(Oc2ncccc2CN2CCN(c3ccccc3C#N)CC2)ccc1-c1c(C)c(=O)[nH]c(=O)n1C | ADRA2A | ligand displacement, radioligand | 0.128 |
| CC1=C(/C=C/C(C)=C/C=C/C(C)=C\C(=O)O)C(C)(C)CCC1 | CA1 | enzyme activity, inhibitor | 5.75 |
| Cc1cc(Oc2ncccc2CN2CCN(c3ccc(Cl)cc3)CC2)ccc1-c1c(C)c(=O)[nH]c(=O)n1C | ADRA2A | ligand displacement, radioligand | 0.576 |
| O=C(Oc1ccc(Br)cc1)c1ccc(=O)oc1 | CA1 | enzyme activity, inhibitor, stopped-flow | > 100 |
| Cc1cc(Oc2ncccc2CN2CCN(c3c(C)cccc3C)CC2)ccc1-c1c(C)c(=O)[nH]c(=O)n1C | ADRA2A | ligand displacement, radioligand | 0.731 |
| Cc1ccc(C(=O)Nc2nnc(S(N)(=O)=O)s2)cc1 | CA2 | enzyme activity, inhibitor, stopped-flow | 0.0211 |
| Cc1cc(Oc2ncccc2CN2CCN(c3ccccc3[N+](=O)[O-])CC2)ccc1-c1c(C)c(=O)[nH]c(=O)n1C | ADRA2A | ligand displacement, radioligand | 0.146 |
| O=C(O)COCCN1CCN(C(c2ccccc2)c2ccc(Cl)cc2)CC1 (stereo not drawn) | CA1 | enzyme activity, inhibitor | 9.9 |
| Cc1cc(Oc2ncccc2CN2CCN(c3ccccc3Cl)CC2)ccc1-c1c(C)c(=O)[nH]c(=O)n1C | ADRA2A | ligand displacement, radioligand | 0.08 |
| CC(C(=O)Nc1nnc(S(N)(=O)=O)s1)C1CCCCC1 (stereo not drawn) | CA2 | enzyme activity, inhibitor, stopped-flow | 0.0183 |
| COc1ccc(N2CCN(Cc3cccnc3Oc3ccc(-c4c(C)c(=O)[nH]c(=O)n4C)c(C)c3)CC2)cc1 | ADRA2A | ligand displacement, radioligand | 1.32 |
| Cc1ccc(-n2cc(CNC(=O)c3ccc(=O)oc3)nn2)cc1 | CA1 | enzyme activity, inhibitor, stopped-flow | > 100 |
